This note sets out measurements from the array DNA melting data of Ke et al. (doi:10.1101/2024.01.08.574731).

Series [1] is described as follows: folding enthalpy; higher = less favourable; fluorescence melt of hairpins on a sequencing array, two-state fit. The settings on record: sodium 0.088 M. The procedure, abridged: (§1)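 Folding enthalpy and melting temperature come from bootstrapped two-state fits to Cy3 fluorescence of library hairpins carrying annealed Cy3 and quencher oligos on a sequenced MiSeq flow cell. Imaging was done in 50 mM Na-HEPES pH 8.0, 25 mM NaCl, stepping by 2.5 °C up to 60 °C, and signals were normalised to pre-quench Cy3 and to control constructs. Results of four replicates were combined by inverse variance, and fitted temperatures were raised by 9.35 °C to match UV melts.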

The nature of series [2]: melting temperature; fluorescence melt of hairpins on a sequencing array, two-state fit, raised by 9.35 °C to match UV melts. The settings on record: sodium 0.088 M. The procedure, abridged:
as §1

Consider GATCTCTAGCGAGATC ((((((....)))))), for which the folding enthalpy in series [1] is -23.1 kcal/mol. Besides, in series [2], the Tm amounted to 49.9 °C.
On to GATCTCTATTGAGATC ((((((....)))))), for which the folding enthalpy in series [1] was -39.1 kcal/mol. The Tm in series [2] was 53 °C.
For GATCTCTCCTGAGATC ((((((....)))))) the same measures were -39.3 kcal/mol and 55 °C.
For GATCTCTCTCGAGATC ((((((....)))))), in series [1], the folding enthalpy was -37.2 kcal/mol. For the same sequence, in series [2], the Tm came to 52 °C.
For GATCTCTGCGAGATC ((((((...)))))) the same measures were -19.3 kcal/mol and 52.8 °C.
The corresponding values for GATCTCTGCTGAGATC ((((((....)))))) are -45.9 kcal/mol and 53.7 °C.
The corresponding values for GATCTCTTCCGAGATC ((((((....)))))) are -37 kcal/mol and 52.3 °C.
Regarding GATCTCTTCGAGATC ((((((...)))))), the folding enthalpy in series [1] is -36.9 kcal/mol. Also, in series [2], the Tm amounted to 55.4 °C.
For GATCTGAAAAGATC (((((....))))) the same measures were -28.2 kcal/mol and 45.6 °C.
As to GATCTGAAATCAGATC ((((((....)))))), the folding enthalpy in series [1] was -36.1 kcal/mol. Besides, the Tm in series [2] worked out at 45.1 °C.
For GATCTGAACACAGATC ((((((....)))))) the same measures were -34.7 kcal/mol and 48.4 °C.
For GATCTGAATTCAGATC ((((((....)))))) the same measures were -41.6 kcal/mol and 50.2 °C.
The corresponding values for GATCTGACCCCAGATC ((((((....)))))) are -34.3 kcal/mol and 45.8 °C.
Take GATCTGACCGCAGATC ((((((....)))))): in series [1], the folding enthalpy was -27.4 kcal/mol. Moreover, the Tm in series [2] is 48 °C.
The corresponding values for GATCTGACGGCAGATC ((((((....)))))) are -49.4 kcal/mol and 51.4 °C.
For GATCTGACTCAGATC ((((((...)))))), the folding enthalpy in series [1] was -33.7 kcal/mol. For the same sequence, in series [2], the Tm turned out to be 46.8 °C.
Turning to GATCTGAGACAGATC ((((((...)))))), in series [1], the folding enthalpy is -42.3 kcal/mol. The Tm in series [2] stood at 46.8 °C.
For GATCTGAGGCCAGATC ((((((....)))))) the same measures were -35.8 kcal/mol and 47.1 °C.
The corresponding values for GATCTGAGTCAGATC ((((((...)))))) are -36.5 kcal/mol and 47.5 °C.
The corresponding values for GATCTGATATCAGATC ((((((....)))))) are -40.1 kcal/mol and 51 °C.
For the sequence GATCTGATGCAGATC ((((((...)))))), the folding enthalpy in series [1] was -34.5 kcal/mol. For the same sequence, the Tm in series [2] turned out to be 48 °C.
The corresponding values for GATCTGATGTCAGATC ((((((....)))))) are -53.1 kcal/mol and 49.1 °C.
For GATCTGATTTCAGATC ((((((....)))))) the same measures were -34.4 kcal/mol and 51.4 °C.
As to GATCTGCAAGCAGATC ((((((....)))))), in series [1], the folding enthalpy is -40.2 kcal/mol. Also, the Tm in series [2] was 57.6 °C.
For GATCTGCACCAGATC ((((((...)))))) the same measures were -41.8 kcal/mol and 47.9 °C.
For GATCTGCAGCAGATC ((((((...)))))) the same measures were -35 kcal/mol and 49.2 °C.
In the case of GATCTGCAGTCAGATC ((((((....)))))), the folding enthalpy in series [1] is -34.5 kcal/mol. Besides, in series [2], the Tm was found to be 49.2 °C.
For GATCTGCCACCAGATC ((((((....)))))) the same measures were -35.1 kcal/mol and 48.7 °C.
For GATCTGCCTCCAGATC ((((((....)))))), in series [1], the folding enthalpy is -32.6 kcal/mol. The Tm in series [2] turned out to be 46.3 °C.
For GATCTGCCTGCAGATC ((((((....)))))) the same measures were -43.3 kcal/mol and 62.6 °C.
For GATCTGCTACAGATC ((((((...)))))) the same measures were -29.6 kcal/mol and 49.6 °C.
For GATCTGCTATCAGATC ((((((....)))))) the same measures were -35.3 kcal/mol and 49.6 °C.
Take GATCTGCTGGCAGATC ((((((....)))))): the folding enthalpy in series [1] is -43.6 kcal/mol. In addition, the Tm in series [2] came to 62.5 °C.
The corresponding values for GATCTGCTTGCAGATC ((((((....)))))) are -40.1 kcal/mol and 67.3 °C.
With GATCTGGAACAGATC ((((((...)))))), in series [1], the folding enthalpy is -37.7 kcal/mol. Besides, the Tm in series [2] was 58.8 °C.
The corresponding values for GATCTGGAACCAGATC ((((((....)))))) are -38.5 kcal/mol and 53.9 °C.
The corresponding values for GATCTGGACTCAGATC ((((((....)))))) are -46.3 kcal/mol and 53.1 °C.
For the sequence GATCTGGCCCAGATC ((((((...)))))), in series [1], the folding enthalpy was -35.1 kcal/mol. Further, in series [2], the Tm stood at 49.7 °C.
